# Results pooled from the literature.
# Each line is one published result; the experiments were not run side by side.
Structure (SMILES),target or system,test,system,setting,endpoint,result
CC(C)/N=c1\cc2n(-c3ccc(Cl)cc3)c3ccccc3nc-2cc1Nc1ccc(Cl)cc1,Mycobacteroides abscessus,microbial growth,,clinical isolate,MIC,3.75 µM
CN(C)c1cc(NC(=O)CCc2cccnc2)c(O)c2c1C[C@H]1C[C@H]3[C@H](N(C)C)C(O)=C(C(N)=O)C(=O)[C@@]3(O)C(O)=C1C2=O,Mycobacteroides abscessus,"microbial growth, resazurin",ATCC19977,,IC50,5.63 µg/mL
O=C(CO/N=c1\cc2n(-c3ccc(Cl)cc3)c3ccccc3nc-2cc1Nc1ccc(Cl)cc1)NCc1ccc2c(c1)CCO2,Mycobacteroides abscessus,microbial growth,,clinical isolate,MIC,> 30 µM
CN(C)c1cc(NC(=O)CNC(C)(C)C)c(O)c2c1C[C@H]1C[C@H]3[C@H](N(C)C)C(O)=C(C(N)=O)C(=O)[C@@]3(O)C(O)=C1C2=O,Mycobacteroides abscessus,"microbial growth, resazurin",ATCC19977,,IC50,0.28 µg/mL
COc1ccc(C(=O)C#Cc2ccc(O)c(OC)c2)cc1,Pseudomonas aeruginosa,"microbial growth, absorbance",,"10 µM, 24 h",activity vs control,95%
CCOC(=O)CNC(=O)CO/N=c1\cc2n(-c3ccc(Cl)cc3)c3ccccc3nc-2cc1Nc1ccc(Cl)cc1,Mycobacteroides abscessus,microbial growth,,clinical isolate,MIC,> 30 µM
CN(C)c1cc(NC(=O)Cc2cccnc2)c(O)c2c1C[C@H]1C[C@H]3[C@H](N(C)C)C(O)=C(C(N)=O)C(=O)[C@@]3(O)C(O)=C1C2=O,Mycobacteroides abscessus,"microbial growth, resazurin",ATCC19977,,IC50,1.29 µg/mL
OC(C#Cc1ccc(F)c(F)c1)c1ccccc1 (stereo not shown),Pseudomonas aeruginosa,"microbial growth, absorbance",,"100 µM, 24 h",activity vs control,97%
O/N=c1\cc2n(-c3ccc(Cl)cc3)c3ccccc3nc-2cc1Nc1ccc(Cl)cc1,Mycobacteroides abscessus,microbial growth,,clinical isolate,MIC,> 30 µM
OC(C#Cc1ccc(F)c(F)c1)c1cccc(Cl)c1 (stereo not shown),Pseudomonas aeruginosa,"microbial growth, absorbance",,"10 µM, 24 h",activity vs control,96%
CN(C)c1cc(NC(=O)Cc2ccccn2)c(O)c2c1C[C@H]1C[C@H]3[C@H](N(C)C)C(O)=C(C(N)=O)C(=O)[C@@]3(O)C(O)=C1C2=O,Mycobacteroides abscessus,"microbial growth, resazurin",ATCC19977,,IC50,0.67 µg/mL
COc1cc(C#CC(=O)C2CCCCC2)ccc1O,Pseudomonas aeruginosa,"microbial growth, absorbance",,"10 µM, 24 h",activity vs control,81%
C=CC(=O)NC1CCN(c2ncc3ncnc(Nc4ccc(Oc5ccc6c(c5)ncn6C)c(C)c4)c3n2)CC1,ONS-76,cell growth or viability,,,EC50,483 nM
O=C(NO)c1ccc(CNc2nc3cccc(-c4ccc5c(c4)OCO5)n3n2)cc1,DU-145,"cell growth or viability, SRB",,,GI50,470 nM
C=C(F)C(=O)N1CCN(c2nc(OC[C@@H]3CCCN3C)nc3c2CCN(c2cccc4cccc(Cl)c24)C3)C[C@@H]1CC#N,MIA PaCa-2,"cell growth or viability, ATP luminescence",,3D culture,IC50,2.51 nM
CCCCC[C@H](O)CC(=O)CCc1ccc(O)c(OC)c1,Pseudomonas aeruginosa,"microbial growth, absorbance",,"10 µM, 24 h",activity vs control,99%
CN(C)c1cc(NC(=O)Cc2ccncc2)c(O)c2c1C[C@H]1C[C@H]3[C@H](N(C)C)C(O)=C(C(N)=O)C(=O)[C@@]3(O)C(O)=C1C2=O,Mycobacteroides abscessus,"microbial growth, resazurin",ATCC19977,,IC50,0.57 µg/mL
C=CCO/N=c1\cc2n(-c3ccc(Cl)cc3)c3ccccc3nc-2cc1Nc1ccc(Cl)cc1,Mycobacteroides abscessus,microbial growth,,clinical isolate,MIC,> 30 µM
CN(C)c1cc(NC(=O)c2ccccc2)c(O)c2c1C[C@H]1C[C@H]3[C@H](N(C)C)C(O)=C(C(N)=O)C(=O)[C@@]3(O)C(O)=C1C2=O,Mycobacteroides abscessus,"microbial growth, resazurin",ATCC19977,,IC50,13.8 µg/mL
O=C(CO/N=c1\cc2n(-c3ccc(Cl)cc3)c3ccccc3nc-2cc1Nc1ccc(Cl)cc1)NCc1ccc(C(F)(F)F)cc1,Mycobacteroides abscessus,microbial growth,,clinical isolate,MIC,> 30 µM
Cc1ccccc1C(=O)C#Cc1ccc(F)c(F)c1,Pseudomonas aeruginosa,"microbial growth, absorbance",,"10 µM, 24 h",activity vs control,101%
CN(C)c1cc(NC(=O)CCc2ccccc2)c(O)c2c1C[C@H]1C[C@H]3[C@H](N(C)C)C(O)=C(C(N)=O)C(=O)[C@@]3(O)C(O)=C1C2=O,Mycobacteroides abscessus,"microbial growth, resazurin",ATCC19977,,IC50,8.87 µg/mL
